Assay [1] deals with Canis familiaris. Kind of assay: Hemodynamic effect in sinoaortic- deafferented hypertensive dog measured as mean arterial BP after 0 min of 5 mg/kg dose. Format: functional, Canis lupus familiaris.
The test system of assay [2] is Canis familiaris. Nature of the assay: Hemodynamic effect in sinoaortic- deafferented hypertensive dog measured as mean arterial BP after 30 min of 5 mg/kg dose. Format: functional, Canis lupus familiaris.
Assay [3] concerns Canis familiaris. Kind of assay: Hemodynamic effect in sinoaortic- deafferented hypertensive dog measured as mean arterial BP after 5 min of 5 mg/kg dose. Type of assay: functional, Canis lupus familiaris.
In assay [4] the test system is Canis familiaris. Nature of the assay: Hemodynamic effect in sinoaortic- deafferented hypertensive dog measured as mean arterial BP after 60 min of 5 mg/kg dose. Type of assay: functional, Canis lupus familiaris.
The subject of assay [5] is Canis familiaris. Kind of assay: Mean arterial BP after administration at a dose of 10 mg/kg iv. Type of assay: functional, Canis lupus familiaris.
The subject of assay [6] is Canis familiaris. Nature of the assay: Mean arterial BP before administration at a dose of 10 mg/kg iv. Type of assay: functional, Canis lupus familiaris.
For assay [7], the system named is Canis familiaris. Kind of assay: effect of compound at a dose of 10 mg/kg iv, on standard cardiovascular in anesthetized normotensive dogs after administration of carbachol. Format: functional, Canis lupus familiaris, Heart. The gist of the method: (§1)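 Bilateral vagotomy was performed. BP was recorded via a femoral artery, with iv dosing via a femoral vein; BP and heart rate were recorded continuously. Each iv challenge was given twice before test drug and once after. Challenge doses were epinephrine and norepinephrine 0.5–1.0 μg/kg, and isoproterenol and carbachol 0.25 μg/kg.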

The test system of assay [8] is Canis familiaris. Nature of the assay: effect of compound at a dose of 10 mg/kg iv, on standard cardiovascular in anesthetized normotensive dogs after administration of epinephrine. Format: functional, Canis lupus familiaris, Heart. The gist of the method:
as §1

Assay [9] has as its system Canis familiaris. Nature of the assay: effect of compound at a dose of 10 mg/kg iv, on standard cardiovascular in anesthetized normotensive dogs after administration of isoproterenol. Format: functional, Canis lupus familiaris, Heart. The gist of the method: as §1
Assay [10] has as its system Canis familiaris. Nature of the assay: effect of compound at a dose of 10 mg/kg iv, on standard cardiovascular in anesthetized normotensive dogs after administration of norepinephrine. Format: functional, Canis lupus familiaris, Heart. The gist of the method: as §1
Assay [11] concerns Canis familiaris. Nature of the assay: effect of compound at a dose of 10 mg/kg iv, on standard cardiovascular in anesthetized normotensive dogs after administration of tyramine. Type of assay: functional, Canis lupus familiaris, Heart.
Assay [12] concerns Canis familiaris. Kind of assay: effect of compound at a dose of 10 mg/kg iv, on standard cardiovascular in anesthetized normotensive dogs before administration of carbachol. Format: functional, Canis lupus familiaris, Heart. The gist of the method: as §1
In assay [13] the test system is Canis familiaris. Nature of the assay: effect of compound at a dose of 10 mg/kg iv, on standard cardiovascular in anesthetized normotensive dogs before administration of epinephrine. Format: functional, Canis lupus familiaris, Heart. The gist of the method:
as §1

In assay [14] the test system is Canis familiaris. Kind of assay: effect of compound at a dose of 10 mg/kg iv, on standard cardiovascular in anesthetized normotensive dogs before administration of isoproterenol. Type of assay: functional, Canis lupus familiaris, Heart. The gist of the method: as §1
In assay [15] the test system is Canis familiaris. Kind of assay: effect of compound at a dose of 10 mg/kg iv, on standard cardiovascular in anesthetized normotensive dogs before administration of norepinephrine. Format: functional, Canis lupus familiaris, Heart. The gist of the method: as §1
Assay [16] relates to Canis familiaris. Nature of the assay: effect of compound at a dose of 10 mg/kg iv, on standard cardiovascular in anesthetized normotensive dogs before administration of tyramine. Type of assay: functional, Canis lupus familiaris, Heart.
The subject of assay [17] is Canis familiaris. Nature of the assay: Mean heart rate after administration at a dose of 10 mg/kg iv. Format: functional, Canis lupus familiaris.
In assay [18] the test system is Canis familiaris. Nature of the assay: Mean heart rate before administration at a dose of 10 mg/kg iv. Type of assay: functional, Canis lupus familiaris.
For assay [19], the system named is Canis familiaris. Kind of assay: Hemodynamic effect in sinoaortic- deafferented hypertensive dog measured as heart rate after 0 min of 5 mg/kg dose. Type of assay: functional, Canis lupus familiaris.
Assay [20] has as its system Canis familiaris. Kind of assay: Hemodynamic effect in sinoaortic- deafferented hypertensive dog measured as heart rate after 30 min of 5 mg/kg dose. Format: functional, Canis lupus familiaris.
Assay [21] deals with Canis familiaris. Nature of the assay: Hemodynamic effect in sinoaortic- deafferented hypertensive dog measured as heart rate after 5 min of 5 mg/kg dose. Format: functional, Canis lupus familiaris.
Assay [22] concerns Canis familiaris. Kind of assay: Hemodynamic effect in sinoaortic- deafferented hypertensive dog measured as heart rate after 60 min of 5 mg/kg dose. Format: functional, Canis lupus familiaris.
The species entered for assay [23] is Rattus norvegicus. Nature of the assay: hypotensive activity in renal hypertensive rats by using tail-cuff method measured as BP on day/h postdrug. Type of assay: functional, Blood. The gist of the method:
(§2)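 Renal hypertension (modified Grollman) was made in male Sprague-Dawley rats under pentobarbital sodium 50 mg/kg ip. The right kidney was removed, and silk sutures around both poles of the left kidney constricted the parenchyma. After 3 weeks of stabilization, rats with systolic BP >150 mmHg were used. Compounds were given orally. Systolic BP was measured by tail-cuff predose and at the stated day/h after dosing.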

Assay [24] is filed under the species Rattus norvegicus. Nature of the assay: hypotensive activity in renal hypertensive rats by using tail-cuff method measured as initial BP. Format: functional, Blood. The gist of the method:
as §2

The species named for assay [25] is Rattus norvegicus. Nature of the assay: Oral hypotensive activity in spontaneously hypertensive rats by using tail-cuff method measured as the initial BP. Type of assay: functional, Blood. The gist of the method: (§3)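 Okamoto-Aoki strain spontaneously hypertensive rats. Compounds were suspended in distilled water with Tween 80 and given orally every day at 50, 30, 10 or 3 mg/kg. Systolic BP was measured by tail-cuff plethysmography on day 1 (predose and 2 h), day 3 (predose and 2 h) and day 5 (predose, 2 and 4 h). The screen used 4 rats; dose-response used 4–8 rats per dose.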

The subject of assay [26] is Rattus norvegicus. Kind of assay: Oral hypotensive activity in spontaneously hypertensive rats by using tail-cuff method measured as change in systolic BP at the dose of 50 mg/kg po. Type of assay: functional, Blood. The gist of the method: as §3
The species entered for assay [27] is Rattus norvegicus. Kind of assay: Hypotensive activity in renal hypertensive rats by using tail-cuff method measured as BP on day/h postdrug. Format: functional, Blood. The gist of the method: (§4)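 Renal hypertension made in male Sprague-Dawley rats (Grollman modification). Under pentobarbital (50 mg/kg ip), the right kidney was removed and silk sutures tied around both poles of the left kidney to constrict it. After 3 weeks, rats with systolic BP >150 mmHg were used. Compound given po daily to 4 rats. Systolic BP by tail-cuff plethysmography at the listed day/hour after dosing.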

The species entered for assay [28] is Rattus norvegicus. Kind of assay: Hypotensive activity in renal hypertensive rats by using tail-cuff method measured as change in BP on day/h postdrug. Type of assay: functional, Blood. The gist of the method: as §4
The species named for assay [29] is Rattus norvegicus. Kind of assay: Oral hypotensive activity in spontaneously hypertensive rats by using tail-cuff method measured as change in systolic BP. Format: functional, Blood. The gist of the method:
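Okamoto-Aoki spontaneously hypertensive rats. Compound suspended in distilled water with Tween 80, given po daily, screening dose 50 mg/kg, dose-response at 50, 30, 10 or 3 mg/kg unless stated. Systolic BP by tail-cuff plethysmography on day 1 predose and 2 h, day 3 predose and 2 h, and day 5 predose, 2 and 4 h. Reported as peak decrease on day 3 (or day 5) at 2 h ± SEM. n = 4 in screen, 4–8 per dose.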

The subject of assay [30] is Rattus norvegicus. Nature of the assay: Oral hypotensive activity in spontaneously hypertensive rats by using tail-cuff method measured as change in systolic BP at the dose of 30 mg/kg po. Type of assay: functional, Blood. The gist of the method: as §3
Assay [31] has as its system Canis familiaris. Kind of assay: Hemodynamic effect in sinoaortic- deafferented hypertensive dog measured as cardiac output after 0 min of 10 mg/kg.
In assay [32] the test system is Canis familiaris. Nature of the assay: Hemodynamic effect in sinoaortic- deafferented hypertensive dog measured as cardiac output after 5 min of 10 mg/kg.
Assay [33] deals with Canis familiaris. Nature of the assay: Hemodynamic effect in sinoaortic- deafferented hypertensive dog measured as cardiac output after 30 min of 10 mg/kg.
The test system of assay [34] is Canis familiaris. Kind of assay: Hemodynamic effect in sinoaortic- deafferented hypertensive dog measured as cardiac output after 60 min of 10 mg/kg.
For assay [35], the system named is Canis familiaris. Kind of assay: Hemodynamic effect in sinoaortic- deafferented hypertensive dog measured as left ventricular pressure after 0 min of 10 mg/kg.
The test system of assay [36] is Canis familiaris. Nature of the assay: Hemodynamic effect in sinoaortic- deafferented hypertensive dog measured as left ventricular pressure after 5 min of 10 mg/kg.
In assay [37] the test system is Canis familiaris. Kind of assay: Hemodynamic effect in sinoaortic- deafferented hypertensive dog measured as left ventricular pressure after 30 min of 10 mg/kg.
The subject of assay [38] is Canis familiaris. Nature of the assay: Hemodynamic effect in sinoaortic- deafferented hypertensive dog measured as left ventricular pressure after 60 min of 10 mg/kg.
For assay [39], the system named is Rattus norvegicus. Nature of the assay: Oral hypotensive activity in spontaneously hypertensive rats by using tail-cuff method measured as change in systolic BP at the dose of 10 mg/kg po. Type of assay: functional, Blood. The gist of the method:
(§5)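 SHR of the Okamoto-Aoki strain, dosed orally every day with compound suspended in distilled water with Tween 80. Systolic pressure was taken by tail-cuff plethysmography on day 1 (predose, 2 h), day 3 (predose, 2 h) and day 5 (predose, 2 and 4 h). Initial BP is the pretreatment systolic pressure, with 4–8 rats per dose in the dose-response screen.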

Assay [40] relates to Rattus norvegicus. Nature of the assay: Oral hypotensive activity in spontaneously hypertensive rats by using tail-cuff method measured as change in systolic BP at the dose of 25 mg/kg po. Format: functional, Blood. The gist of the method: as §5

Each structure is given as a SMILES string. Values joined by “and” are separate entries in the source; they are usually repeats but may differ in a detail not shown here. Identical values can stand only once.

Turning to `CCN1CCC2(CC1)Oc1ccccc1C2n1cccc1` (stereo not drawn), the BP is 165 mmHg in the assay on Canis familiaris [1]; 98 mmHg in the assay on Canis familiaris [2]; 121 mmHg in the assay with Canis familiaris [3]; 103 mmHg in the assay with Canis familiaris [4]; 106.3 mmHg in the assay on Canis familiaris [5]; 132.7 mmHg with Canis familiaris [6]. For the same molecule, the BP in the assay on Canis familiaris [7] was -37 mmHg; in the assay with Canis familiaris [8], 59.7 mmHg; with Canis familiaris [9] it was -39.3 mmHg; in the assay with Canis familiaris [10], 66 mmHg; with Canis familiaris [11] it was 84.3 mmHg; with Canis familiaris [12], -52 mmHg. Further, the BP is 44.8 mmHg in the assay on Canis familiaris [13]; -34.3 mmHg in the assay with Canis familiaris [14]; 56.7 mmHg with Canis familiaris [15]; 64.3 mmHg with Canis familiaris [16]; 131 mmHg and 113 mmHg and 116 mmHg and 129 mmHg in the assay filed under Rattus norvegicus [23]; 162 mmHg in the assay listed under Rattus norvegicus [24]. Besides, the BP in the assay filed under Rattus norvegicus [25] is 180 mmHg and 214 mmHg; in the assay with Rattus norvegicus [26] it was 187 mmHg; in the assay filed under Rattus norvegicus [27] it was 110 mmHg; with Rattus norvegicus [30], 187 mmHg. The Rate in the assay on Canis familiaris [17] came to 126 beats min-1; in the assay with Canis familiaris [18] it was 167 beats min-1; with Canis familiaris [19] it was 170 beats min-1; with Canis familiaris [20] it was 126 beats min-1; in the assay on Canis familiaris [21], 134 beats min-1; in the assay with Canis familiaris [22] it was 132 beats min-1. For the same molecule, the Delta blood pressure with Rattus norvegicus [26] is 71 mmHg; in the assay listed under Rattus norvegicus [28], 31 mmHg and 52 mmHg and 49 mmHg and 46 mmHg and 33 mmHg; in the assay filed under Rattus norvegicus [29] it was 27 mmHg and 38 mmHg; in the assay with Rattus norvegicus [30], 71 mmHg. Further, the Cardiac output stood at 2120 mL/min in the assay with Canis familiaris [31], 1600 mL/min with Canis familiaris [32], 1530 mL/min in the assay on Canis familiaris [33] and 1600 mL/min with Canis familiaris [34]. In addition, the dP/dt in the assay on Canis familiaris [35] was 27.2 1/Pmax; with Canis familiaris [36], 20.3 1/Pmax; with Canis familiaris [37], 21.2 1/Pmax; in the assay with Canis familiaris [38] it was 25.6 1/Pmax.

Consider `O=C(CCCN1CCC2(CC1)Oc1ccccc1C2n1cccc1)c1ccc(F)cc1` (stereo not drawn), for which, in the assay filed under Rattus norvegicus [25], the BP is reported as 199 mmHg. In addition, in the assay listed under Rattus norvegicus [29], the Delta blood pressure worked out at 37 mmHg.

`CCCN1CCC2(CC1)Oc1ccccc1C2n1cccc1` (stereo not drawn): the BP in the assay filed under Rattus norvegicus [25] is 177 mmHg. In the assay filed under Rattus norvegicus [29], this molecule displayed a Delta blood pressure of 14 mmHg.

Molecule `N/C(=N\O)N1CCC2(CC1)Oc1ccccc1C2n1cccc1` (stereo not drawn) returned a BP in the assay listed under Rattus norvegicus [25] of 209 mmHg. The same molecule displayed a Delta blood pressure in the assay filed under Rattus norvegicus [29] of 24 mmHg.

With `c1ccc2c(c1)OC1(CCNCC1)C2n1cccc1` (stereo not drawn), the BP with Rattus norvegicus [39] was determined as 198 mmHg; in the assay with Rattus norvegicus [40] it was 200 mmHg; in the assay with Rattus norvegicus [26], 189 mmHg. For the same molecule, the figures for the Delta blood pressure in the assay on Rattus norvegicus [39], with Rattus norvegicus [40] and in the assay on Rattus norvegicus [26] were 33 mmHg, 49 mmHg and 43 mmHg, respectively.

Regarding `c1ccc(CCN2CCC3(CC2)Oc2ccccc2C3n2cccc2)cc1` (stereo not drawn), the BP in the assay listed under Rattus norvegicus [25] was 203 mmHg and 180 mmHg and 176 mmHg.

The values are drawn from ChEMBL document CHEMBL1122463, “2,3-dihydro-3-(1-pyrryl)spiro[benzofuran-2,4'-piperidine]s and 2,3-dihydro-3-(1-pyrryl)spiro[benzofuran-2,3'-pyrrolidine]s: novel antihypertensive agents” (1983).
